What all share (format): cell-based
Experiment [1] relates to human mammary epithelial cells (HMECs). Nature of the experiment: MTT cell viability assay, HMEC normal control. The conditions noted are these: 24 h, read-out: IC50, HMECs (normal cells). In a few lines:
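Normal human mammary epithelial cells kept in mammary epithelial growth medium at 37°C, 5% CO2. Test compound was applied for 24 h over 5.0–50.0 μM (10.0 mM DMSO stocks), and viability was measured by MTT: 2 h in the dark at 37°C, DMSO solubilisation, read at 579/650 nm. Mean ± SEM of n=3; no IC50 assigned if viability stayed above 50% at 50 μM.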
Background: Formazan colour is commonly taken as a measure of viable cells.

The subject of experiment [2] is MDA-MB-231 breast cancer cells. Nature of the experiment: MTT cell viability assay, MDA-MB-231. Particulars: Homo sapiens; for IC20: MDA-MB-231, read-out: IC20 (20% inhibitory concentration) on MDA-MB-231 cell line. In a few lines:
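MDA-MB-231 cells (ATCC) grown in RPMI 1640 with 10% FBS, penicillin/streptomycin, 37°C, 5% CO2. Seeded in triplicate at 1.0×10^4 cells/well, then after 24 h exposed to 5.0–50.0 μM test compound (10.0 mM DMSO stock) for 24 h. MTT (5.0 mg/mL) was added for 2 h at 37°C in the dark, formazan dissolved in DMSO, and absorbance read at 579 nm (reference 650 nm). Mean ± SEM, n=3.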

The subject of another experiment is HepG2 liver cancer cells. Nature of the experiment: MTT cell viability assay, HepG2. Particulars: Homo sapiens, HepG2, 24 h, read-out: IC50, Hepatocyte carcinoma (HepG2). In a few lines:
(§1)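 Cultured in DMEM with 10% FBS, penicillin/streptomycin, 37°C, 5% CO2. Cells plated in triplicate at 1.0×10^4/well. After 24 h, test compound was added at 5.0–50.0 μM (from 10.0 mM DMSO stocks) for 24 h. MTT reduction ran 2 h at 37°C in the dark, formazan was dissolved in DMSO, absorbance 579 nm (reference 650 nm). IC50 given as mean ± SEM (n=3), not assigned when viability remained >50% at 50 μM.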

In experiment [3] the test system is RT-112 urinary bladder cancer cells. Nature of the experiment: MTT cell viability assay, RT-112. The conditions noted are these: Homo sapiens, RT-112, 24 h, read-out: IC50, Bladder carcinoma (RT-112). Summed up: (§2)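 Cells grown in RPMI 1640 with 10% FBS, penicillin and streptomycin at 37°C, 5% CO2. DMSO stocks were 10.0 mM. Seeded in triplicate at 1.0×10^4 cells/well; after 24 h, dosed 5.0–50.0 μM for 24 h. MTT (5.0 mg/mL) was added for 2 h at 37°C in the dark, formazan dissolved in DMSO, A579 read against 650 nm. IC50 reported as mean ± SEM, n=3. Not assigned if viability stayed above 50% at 50 μM.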

The subject of experiment [4] is EJ-28 urinary bladder cancer cells. Nature of the experiment: MTT cell viability assay, EJ-28. Particulars: Homo sapiens, EJ-28, 24 h, read-out: IC50, Bladder carcinoma (EJ-28). In a few lines: as §2
Experiment [5] concerns PC-3 prostate cancer cells. Nature of the experiment: MTT cell viability assay, PC-3. Particulars: Homo sapiens, 24 h, read-out: IC50, Prostate carcinoma (PC-3). Summed up: as §2
For experiment [6], the system named is HSC-4 oral squamous cancer cells. Nature of the experiment: MTT cell viability assay, HSC-4. Particulars: Homo sapiens, HSC-4, 24 h, read-out: IC50, Oral squamous carcinoma (HSC-4). In a few lines: as §1
Experiment [7] relates to MCF-7 breast cancer cells. Nature of the experiment: MTT cell viability assay, MCF-7. Particulars: Homo sapiens, MCF7, 24 h, read-out: IC50, Breast adenocarcinoma (MCF-7). In a few lines:
as §2

As for `C=CCc1cc(OC)c(O)c(OC)c1` [compound 2, 4-Allyl-2,6-dimethoxyphenol], the IC50 (in experiment [1]; in the experiment with HepG2 liver cancer cells; in experiment [3]; in experiment [4]; in experiment [5]; in experiment [6]) was over 50 µM throughout. For the same compound, the IC50 in experiment [7] was over 50 µM. The IC20 in experiment [2] worked out at 48 µM.
For the compound `C=CCc1ccc(OC)cc1` [compound 5, 4-allyl anisole], the IC50 in experiment [1] was over 50 µM; in experiment [2] (MDA-MB-231, 24 h, read-out: IC50, Breast adenocarcinoma (MDA-MB-231)), over 50 µM; in the experiment on HepG2 liver cancer cells, over 50 µM; in experiment [3] it was over 50 µM; in experiment [4] it was over 50 µM; in experiment [5] it was over 50 µM. Further, the half-inhibitory concentration (IC50) in experiment [6] and in experiment [7] was over 50 µM each time. Also, the IC20 in experiment [2] is 32 µM.

By IC50 is commonly meant the concentration that inhibits the measured activity by half.

Values taken from PMC5609789 (Drug Design, Development and Therapy, 2017).
